Results published in ChEMBL document CHEMBL1122782, “Bulky amine analogues of ketoprofen: potent antiinflammatory agents” (J Med Chem, 1984).

Tests used:
Rattus norvegicus [1] = species on record: Rattus norvegicus; test: Compound was evaluated for highest non-ulcerogenic dose (less than 50% ulcer incidence); assay type: functional; conditions: read-out: ED50
How it was run: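 Taken from the 21-day adjuvant arthritis test in male Sprague-Dawley rats dosed orally each day from the day of adjuvant injection. Small intestines and stomachs were examined for ulceration at the end. The value is the highest dose giving less than 50% ulcer incidence.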

Rattus norvegicus [2] = test: Antiinflammatory efficacy is measured by the percent inhibition of paw volume during the 3 week adjuvant arthritis test at 0.08 mM/kg (35.2 mg); assay type: functional
How it was run: (§1)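 Male Sprague-Dawley rats (200–230 g) were used in groups of eight. Each received 0.1 mL of 0.6% M. butyricum in heavy mineral oil into the plantar tissue of one hind paw. Daily oral gavage in 1% gum tragacanth or corn oil-water emulsion began on the injection day and ran 21 days. Total hind paw volume was measured by mercury displacement, and inhibition was taken versus vehicle-treated adjuvant controls.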

Rattus norvegicus [3] = test: Antiinflammatory efficacy is measured by the percent inhibition of paw volume during the 3 week adjuvant arthritis test at 0.005 mM/kg (2.20 mg); assay type: functional; how it was run: as §1
Rattus norvegicus [4] = test: Antiinflammatory efficacy is measured by the percent inhibition of paw volume during the 3 week adjuvant arthritis test at 0.02 mM/kg (8.80 mg); assay type: functional; how it was run: as §1
Rattus norvegicus [5] = test: The mean increase in paw volume was compared between drug treated groups and placebo to calculate the percent inhibition in rats at 0.02 mmol/kg by carrageenan Edema Assay; 40-49; assay type: functional
Rattus norvegicus [6] = test: The percent inhibition was calculated from the average differences in hind paw volume between the adjuvant injected controls and the adjuvant-injected medicated rats at 0.08 mmol/kg; 80-89; assay type: functional
Rattus norvegicus [7] = test: Ulcerogenicity was measured in intestine during the 3 week adjuvant arthritis test, no of animals with ulcers out of 4 animals tested at 0.08 mM/kg (35.2 mg) was reported; assay type: functional
How it was run: (§2)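 In the 21-day adjuvant arthritis model, male Sprague-Dawley rats (200–230 g) received an M. butyricum mineral-oil suspension into one hind paw. They were dosed daily by gavage from the day of injection. At the end of the study the rats were killed, and the small intestines were examined for ulcers. Results are given as the number of ulcerated animals over the number tested.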

Rattus norvegicus [8] = test: Ulcerogenicity was measured in intestine during the 3 week adjuvant arthritis test, no of animals with ulcers out of 4 animals tested at 0.16 mM/kg (70.4 mg) was reported; assay type: functional; how it was run: as §2
Rattus norvegicus [9] = test: Ulcerogenicity was measured in stomach during the 3 week adjuvant arthritis test, no of animals with ulcers out of 4 animals tested at 0.08 mM/kg (35.2 mg) was reported; assay type: functional
How it was run: (§3)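 Male Sprague-Dawley rats (200–230 g) were injected in the plantar tissue of one hind paw with 0.1 mL of 0.6% M. butyricum suspension in heavy mineral oil. Daily oral gavage began on the day of adjuvant injection and ran for the 21 days, with drug suspended in 1% gum tragacanth or a corn oil-water emulsion. At the end the rats were sacrificed and the small intestine and stomach were examined for ulcers. Results are given as animals with ulcers/animals tested.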

Rattus norvegicus [10] = test: Ulcerogenicity was measured in stomach during the 3 week adjuvant arthritis test, no of animals with ulcers out of 4 animals tested at 0.16 mM/kg (70.4 mg) was reported; assay type: functional; how it was run: as §3
Rattus norvegicus [11] = test: Antiinflammatory efficacy is measured by the weight gain in rats during the 3 week adjuvant arthritis test at 0.16 mM/kg (70.4 mg); assay type: functional
How it was run: (§4)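 Male Sprague-Dawley rats (200–230 g), eight per group, received 0.1 mL of 0.6% M. butyricum in heavy mineral oil (negative controls: mineral oil) into one hind-paw plantar tissue. Daily gavage in 1% gum tragacanth or corn oil-water emulsion began on the injection day, for 21 days. Weight gain is expressed as (treated − adjuvant control)/(negative control − adjuvant control) × 100.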

Rattus norvegicus [12] = test: Ulcerogenicity was measured in intestine during the 3 week adjuvant arthritis test, no of animals with ulcers out of animals tested at 0.32 mM/kg (141 mg) was reported; toxic; assay type: functional, organism-based; how it was run: as §3
Rattus norvegicus [13] = test: Antiinflammatory efficacy is measured by the weight gain in rats during the 3 week adjuvant arthritis test at 0.08 mM/kg (35.2 mg); assay type: functional
How it was run: (§5)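 Rats were adjuvant-injected (M. butyricum in mineral oil, one hind paw) or given a mineral-oil placebo. They were dosed by gavage daily for 21 days from the injection day, with vehicle only for both control groups, then weighed at the end. Weight gain % = (treated − adjuvant control)/(negative control − adjuvant control) × 100.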

Rattus norvegicus [14] = test: Antiinflammatory efficacy is measured by the weight gain in rats during the 3 week adjuvant arthritis test at 0.02 mM/kg (8.80 mg); assay type: functional; how it was run: as §5
Rattus norvegicus [15] = test: Antiinflammatory efficacy is measured by the weight gain in rats during the 3 week adjuvant arthritis test at 0.005 mM/kg (2.20 mg); assay type: functional; how it was run: as §5
Rattus norvegicus [16] = test: The mean increase in paw volume was compared between drug treated groups and placebo to calculate the percent inhibition in rats at 0.08 mmol/kg by carrageenan Edema Assay; 60-69; assay type: functional
Rattus norvegicus [17] = test: The percent inhibition was calculated from the average differences in hind paw volume between the adjuvant injected controls and the adjuvant-injected medicated rats at 0.08 mmol/kg; 70-79; assay type: functional
Rattus norvegicus [18] = test: Antiinflammatory efficacy is measured by the percent inhibition of paw volume during the 3 week adjuvant arthritis test at 0.08 mM/kg (24.6 mg); assay type: functional; how it was run: as §1
Rattus norvegicus [19] = test: The mean increase in paw volume was compared between drug treated groups and placebo to calculate the percent inhibition in rats at 0.08 mmol/kg by carrageenan Edema Assay; 40-49; assay type: functional
Rattus norvegicus [20] = test: The percent inhibition was calculated from the average differences in hind paw volume between the adjuvant injected controls and the adjuvant-injected medicated rats at 0.08 mmol/kg; 60-69; assay type: functional; conditions: Rattus norvegicus
Rattus norvegicus [21] = test: Ulcerogenicity was measured in intestine during the 3 week adjuvant arthritis test, no of animals with ulcers out of 72 animals tested at 0.08 mM/kg (24.6 mg) was reported; assay type: functional; how it was run: as §2
Rattus norvegicus [22] = test: Ulcerogenicity was measured in intestine during the 3 week adjuvant arthritis test, no of animals with ulcers out of 55 animals tested at 0.50 mM/kg (154 mg) was reported; assay type: functional; how it was run: as §2
Rattus norvegicus [23] = test: Ulcerogenicity was measured in stomach during the 3 week adjuvant arthritis test, no of animals with ulcers out of 55 animals tested at 0.50 mM/kg (154 mg) was reported; assay type: functional; how it was run: as §3
Rattus norvegicus [24] = test: Ulcerogenicity was measured in stomach during the 3 week adjuvant arthritis test, no of animals with ulcers out of 72 animals tested at 0.08 mM/kg (24.6 mg) was reported; assay type: functional; how it was run: as §3
Rattus norvegicus [25] = test: Ulcerogenicity was measured in stomach during the 3 week adjuvant arthritis test, no of animals with ulcers out of 8 animals tested at 0.41 mM/kg (126 mg) was reported; assay type: functional; how it was run: as §3
Rattus norvegicus [26] = test: Antiinflammatory efficacy is measured by the weight gain in rats during the 3 week adjuvant arthritis test at 0.50 mM/kg (154 mg); assay type: functional; how it was run: as §4
Rattus norvegicus [27] = test: Ulcerogenicity was measured in intestine during the 3 week adjuvant arthritis test, no of animals with ulcers out of 8 animals tested at 0.41 mM/kg (126 mg) was reported; assay type: functional; how it was run: as §3
Rattus norvegicus [28] = test: Antiinflammatory efficacy is measured by the weight gain in rats during the 3 week adjuvant arthritis test at 0.08 mM/kg (24.6 mg); assay type: functional; how it was run: as §5
Rattus norvegicus [29] = test: Antiinflammatory efficacy is measured by the percent inhibition of paw volume during the 3 week adjuvant arthritis test at 0.08 mM/kg (32.24 mg); assay type: functional; how it was run: as §1
Rattus norvegicus [30] = test: Antiinflammatory efficacy is measured by the percent inhibition of paw volume during the 3 week adjuvant arthritis test at 0.02 mM/kg (8.11 mg); assay type: functional; how it was run: as §1
Rattus norvegicus [31] = test: Antiinflammatory efficacy is measured by the percent inhibition of paw volume during the 3 week adjuvant arthritis test at 0.005 mM/kg (2.03 mg); assay type: functional; how it was run: as §1
Rattus norvegicus [32] = test: The mean increase in paw volume was compared between drug treated groups and placebo to calculate the percent inhibition in rats at 0.02 mmol/kg by carrageenan Edema Assay; 50-59; assay type: functional
Rattus norvegicus [33] = test: The percent inhibition was calculated from the average differences in hind paw volume between the adjuvant injected controls and the adjuvant-injected medicated rats at 0.08 mmol/kg; 90-99; assay type: functional
Rattus norvegicus [34] = test: Ulcerogenicity was measured in intestine during the 3 week adjuvant arthritis test, no of animals with ulcers out of 3 animals tested at 0.32 mM/kg (130 mg) was reported; assay type: functional; how it was run: as §2
Rattus norvegicus [35] = test: Ulcerogenicity was measured in stomach during the 3 week adjuvant arthritis test, no of animals with ulcers out of 8 animals tested at 0.08 mM/kg (32.4 mg) was reported; assay type: functional; how it was run: as §3
Rattus norvegicus [36] = test: Ulcerogenicity was measured in intestine during the 3 week adjuvant arthritis test, no of animals with ulcers out of 8 animals tested at 0.08 mM/kg (32.4 mg) was reported; assay type: functional; how it was run: as §2
Rattus norvegicus [37] = test: Ulcerogenicity was measured in stomach during the 3 week adjuvant arthritis test, no of animals with ulcers out of 3 animals tested at 0.32 mM/kg (130 mg) was reported; assay type: functional; how it was run: as §3
Rattus norvegicus [38] = test: Antiinflammatory efficacy is measured by the weight gain in rats during the 3 week adjuvant arthritis test at 0.02 mM/kg (8.11 mg); assay type: functional; how it was run: as §5
Rattus norvegicus [39] = test: Antiinflammatory efficacy is measured by the weight gain in rats during the 3 week adjuvant arthritis test at 0.08 mM/kg (32.24 mg); assay type: functional; how it was run: as §5
Rattus norvegicus [40] = test: Antiinflammatory efficacy is measured by the weight gain in rats during the 3 week adjuvant arthritis test at 0.005 mM/kg (2.03 mg); assay type: functional; how it was run: as §5
Rattus norvegicus [41] = test: Potency relative to phenylbutazone at 0.02 […]; assay type: functional

Compound `CC(CN1CCCCC1CC1CCCCC1)c1cccc(C(O)c2ccc(Cl)cc2)c1` (stereo not drawn) has a highest non-ulcerogenic dose (Rattus norvegicus [1]) of 1 µmol/kg, an Inhibition (Rattus norvegicus [2]) of 88% and an Inhibition (Rattus norvegicus [3]) of 64%. It also gave an Inhibition (Rattus norvegicus [4]) of 70%, an inhibition in vivo at 20 µmol/kg (Rattus norvegicus [5]) of 40% and an inhibition in vivo at 80 µmol/kg (Rattus norvegicus [6]) of 80%. For the same compound, the Ulcerogenic index (Rattus norvegicus [7]) was 1, the Ulcerogenic index (Rattus norvegicus [8]) was 3 and the Ulcerogenic index (Rattus norvegicus [9]) was 0. For the same compound, the Ulcerogenic index (Rattus norvegicus [10]) was 0, the Weight gain (Rattus norvegicus [11]) was 84% and the Ulcerogenic index (Rattus norvegicus [12]) was “Toxic”. The Weight gain (Rattus norvegicus [13]) was 87%, the Weight gain (Rattus norvegicus [14]) was 69% and the Weight gain (Rattus norvegicus [15]) was 40%.
For `CC1CN(CC(C)c2cccc(C(=O)c3ccccc3)c2)CC(C)O1` (stereo not drawn), the inhibition in vivo at 80 µmol/kg (Rattus norvegicus [16]) was 60% and the inhibition in vivo at 80 µmol/kg (Rattus norvegicus [17]) was 70%.
With `CCCCC1C(=O)N(c2ccccc2)N(c2ccccc2)C1=O` [PHENYLBUTAZONE] the highest non-ulcerogenic dose (Rattus norvegicus [1]) was 40 µmol/kg, the Inhibition (Rattus norvegicus [18]) was 66% and the inhibition in vivo at 80 µmol/kg (Rattus norvegicus [19]) was 40%. The inhibition in vivo at 80 µmol/kg (Rattus norvegicus [20]) was 60%, the Ulcerogenic index (Rattus norvegicus [21]) was 11 and the Ulcerogenic index (Rattus norvegicus [22]) was 36. It also gave a Ulcerogenic index (Rattus norvegicus [23]) of 17, a Ulcerogenic index (Rattus norvegicus [24]) of 14 and a Ulcerogenic index (Rattus norvegicus [25]) of 3. For the same compound, the Weight gain (Rattus norvegicus [26]) was 41%, the Ulcerogenic index (Rattus norvegicus [27]) was 2 and the Weight gain (Rattus norvegicus [28]) was 21%.
With `CC(CN1CCCCC1CC1CCCCC1)c1cccc(C(O)c2ccccc2)c1` (stereo not drawn) the highest non-ulcerogenic dose (Rattus norvegicus [1]) was 8 µmol/kg, the Inhibition (Rattus norvegicus [29]) was 110% and the Inhibition (Rattus norvegicus [30]) was 82%. For the same compound, the Inhibition (Rattus norvegicus [31]) was 37%, the inhibition in vivo at 20 µmol/kg (Rattus norvegicus [32]) was 30% and the inhibition in vivo at 80 µmol/kg (Rattus norvegicus [33]) was 90%. It also gave a Ulcerogenic index (Rattus norvegicus [34]) of 3, a Ulcerogenic index (Rattus norvegicus [35]) of 1 and a Ulcerogenic index (Rattus norvegicus [36]) of 1. The Ulcerogenic index (Rattus norvegicus [37]) was 1, the Weight gain (Rattus norvegicus [38]) was 36% and the Weight gain (Rattus norvegicus [39]) was 67%. It also gave a Weight gain (Rattus norvegicus [40]) of 13% and a Relative potency (Rattus norvegicus [41]) of 8.6%.
